According to ChEMBL document CHEMBL3603801 (J Med Chem, 2015):

Legend:
[1] = Volume of distribution at steady state in rat at 0.5 mg/kg, iv; format: ADME, organism-based; conditions: in vivo, read-out: Vdss
[2] = Ratio of drug level in rat brain to plasma at 0.5 mg/kg, iv after 2 hrs; format: ADME, organism-based; conditions: brain and plasma, read-out: BPR
Procedure, shortened: (§1)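 Rats given 0.5 mg/kg iv in 10% DMA + 10% Solutol HS15 + 80% saline, or for some compounds 10% DMA + 10% Solutol HS15 + 80% (30% (2-hydroxypropyl)-β-cyclodextrin in saline). Brain:plasma and CSF:plasma ratios taken at 0.5 and 2 h; quantification limit 1.00 ng/mL.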

[3] = Ratio of drug level in rat brain to plasma at 0.5 mg/kg, iv after 0.5 hrs; format: ADME, organism-based; conditions: brain and plasma, read-out: BPR; procedure, shortened: as §1
[4] = Ratio of drug level in rat cerebrospinal fluid to plasma at 0.5 mg/kg, iv after 0.5 hrs; format: ADME, organism-based, CSF/Plasma; conditions: cerebrospinal fluid and plasma; procedure, shortened: as §1
[5] = Ratio of drug level in rat cerebrospinal fluid to plasma at 0.5 mg/kg, iv after 2 hrs; format: ADME, organism-based, CSF/Plasma; conditions: cerebrospinal fluid and plasma
[6] = Apparent permeability across apical to basolateral side of human Caco2 cells; format: ADME, cell-based; conditions: Caco-2
Procedure, shortened: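 Caco-2 monolayer; apparent permeability measured in the apical-to-basolateral direction, with efflux ratio also reported.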

[7] = Oral bioavailability in rat; format: ADME, organism-based; conditions: in vivo

Compound | Vd [1] [L/kg] | Kp at 2 h [2] | Kp at 0.5 h [3] | Kp at 0.5 h [4] | Kp at 2 h [5] | Papp A→B [6] [nm/s] | bioavailability [7] [%]
N#Cc1ccc(-c2cc(-c3cc(Cl)cc(C#N)c3)ncn2)nc1 | 4.9 | 6.7 | 4.7 | 0.01 | – | – | –
N#Cc1cc(C#N)cc(-c2cc(-c3ccc(F)cn3)ncn2)c1 | 3.3 | 8.2 | 5.5 | 0.04 | 0.07 | – | –
N#Cc1cc(Cl)cc(-c2cc(-c3ccc(F)cn3)ncn2)c1 | 3.7 | 2.7 | 2.9 | 0.01 | – | 130 | 100
Cc1cc(C#N)cc(-c2cc(-n3cccn3)ncn2)c1 | 2.5 | 1.9 | 1.7 | 0.02 | 0.01 | – | –
N#Cc1cc(Cl)cc(-c2cc(-c3ccccn3)ncn2)c1 | 4.4 | 1.9 | 1.7 | 0.01 | – | – | –
